Experimental data reported in ChEMBL document CHEMBL2203084, “Halogenated pentamethine cyanine dyes exhibiting high fidelity for G-quadruplex DNA” (Bioorg Med Chem, 2012).
The source made the active and inactive calls. The rule behind the calls is not given here.

Legend:
Type in all cases: nucleic-acid assay
Nucleic Acid [1] = assay: Binding affinity to duplex DNA at 6:1 compound to DNA ratio by UV-spectrometer
In short: (§1)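 UV thermal denaturation in 1 cm quartz cuvettes; DNA at 2–3 µM single strand in HEPES buffer (50 mM KCl). Compound:DNA ratios 0:1 to 6:1. Absorbance followed versus temperature at 295 nm for Tel22 and 260 nm for the AATT hairpin duplex. ΔTm is the average of two independent trials, reproducible within 0.5 °C.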

Nucleic Acid [2] = assay: Binding affinity to Tel22 G-quadruplex DNA at 6:1 compound to DNA ratio by UV-spectrometer; in short: as §1
Nucleic Acid [3] = assay: Binding affinity to c-myc quadruplex DNA by two site-mode surface plasmon resonance analysis
In short: (§2)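 SPR: 5′-biotinylated DNA captured on a streptavidin chip (350–400 RU), with a blank reference cell. Ligand series from 1 nM to 1 µM injected at 25 µL/min for 5 min to steady state, then 5 min dissociation. Surface regenerated with 10 mM glycine pH 2.5. Steady-state RU was converted using predicted RUmax. Values are the mean of two experiments.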

Nucleic Acid [4] = assay: Binding affinity to duplex DNA by two site-mode surface plasmon resonance analysis; in short: as §2
Nucleic Acid [5] = assay: Binding affinity to Tel22 G-quadruplex DNA at 4:1 compound to DNA ratio by UV-spectrometer; in short: as §1
Nucleic Acid [6] = assay: Binding affinity to Tel22 G-quadruplex DNA at 2:1 compound to DNA ratio by UV-spectrometer; in short: as §1
Nucleic Acid [7] = assay: Binding affinity to Tel22 G-quadruplex DNA by two site-mode surface plasmon resonance analysis; in short: as §2
Nucleic Acid [8] = assay: Binding affinity to c-myc quadruplex DNA by mass spectrometry
In short: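 ESI-MS: c-myc DNA dialyzed against 50 mM ammonium acetate pH 7.2. Samples of 25–30 µM DNA with ligand at 0:1 to 4:1 molar ratios, infused directly at 5 µL/min. Capillary 2200 V, cone 30 V, desolvation 70 °C, source 100 °C. Spectra were collected for 10 min, with the last 2 min analyzed.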

Nucleic Acid [9] = assay: Binding affinity to c-myc quadruplex DNA by circular dichroism analysis
In short: (§3)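 CD spectra were recorded at 25 °C in 50 mM KCl with 4 µM single-strand quadruplex, 1 cm quartz cuvette, scan 50 nm/min, response 1 s. Ligand was titrated at increasing ligand:quadruplex ratios, and induced CD in the ligand absorbance region was assessed qualitatively.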

Nucleic Acid [10] = assay: Binding affinity to Tel22 G-quadruplex DNA at 3:1 compound to DNA ratio by circular dichroism analysis; in short: as §3
Nucleic Acid [11] = assay: Binding affinity to duplex DNA by isothermal titration calorimetry
In short: (§4)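 ITC: ligand at 200 µM in Tris/K+ buffer injected into DNA at 20 µM in the same buffer, every 300 s, 29 injections. Heats of dilution were measured by injection into buffer and subtracted. The first injection was discarded. ΔH was from a single-site fit of heat per mole against molar ratio.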

Nucleic Acid [12] = assay: Binding affinity to Tel22 G-quadruplex DNA by isothermal titration calorimetry; in short: as §4
Nucleic Acid [13] = assay: Binding affinity to c-myc quadruplex DNA by isothermal titration calorimetry; in short: as §4

`CC1(C)C(/C=C/C(Br)=C/C=C2/N(CCC[N+](C)(C)C)c3ccc(Cl)cc3C2(C)C)=[N+](CCC[N+](C)(C)C)c2ccc(Cl)cc21` gave a ΔTm (Nucleic Acid [1]) of 1.8 °C, a ΔTm (Nucleic Acid [2]) of 20 °C and a Kb (Nucleic Acid [3]) of 0.25 ×10⁶ /M. For the same compound, the Activity (Nucleic Acid [4]) was “inactive”, the ΔTm (Nucleic Acid [5]) was 17 °C and the ΔTm (Nucleic Acid [6]) was 8 °C. It also gave a Kb (Nucleic Acid [7]) of 0.13 ×10⁶ /M.
`CC1(C)C(/C=C/C=C/C=C2/N(CCC[N+](C)(C)C)c3ccccc3C2(C)C)=[N+](CCC[N+](C)(C)C)c2ccccc21` was tested, and the ΔTm (Nucleic Acid [1]) was 0 °C, the ΔTm (Nucleic Acid [2]) was 8.7 °C and the Activity (Nucleic Acid [8]) was “Active”. For the same compound, the Activity (Nucleic Acid [9]) was “Active”, the Kb (Nucleic Acid [3]) was 0.07 ×10⁶ /M and the Activity (Nucleic Acid [4]) was “inactive”. For the same compound, the ΔTm (Nucleic Acid [5]) was 4.6 °C, the ΔTm (Nucleic Acid [6]) was 2.1 °C and the Kb (Nucleic Acid [7]) was 0.17 ×10⁶ /M. For the same compound, the Activity (Nucleic Acid [10]) was “Active”.
In the case of `CC1(C)C(/C=C/C(Cl)=C/C=C2/N(CCC[N+](C)(C)C)c3ccccc3C2(C)C)=[N+](CCC[N+](C)(C)C)c2ccccc21`, the ΔTm (Nucleic Acid [1]) is reported as 2.8 °C, the ΔTm (Nucleic Acid [2]) is reported as 13.2 °C and the Kb (Nucleic Acid [3]) is reported as 0.6 ×10⁶ /M. For the same compound, the Activity (Nucleic Acid [4]) was “inactive”, the ΔTm (Nucleic Acid [5]) was 12.2 °C and the ΔTm (Nucleic Acid [6]) was 4.6 °C. It also gave a Kb (Nucleic Acid [7]) of 0.08 ×10⁶ /M.
For `CC1(C)C(/C=C/C(Br)=C/C=C2/N(CCC[N+](C)(C)C)c3ccc(Br)cc3C2(C)C)=[N+](CCC[N+](C)(C)C)c2ccc(Br)cc21`, the ΔTm (Nucleic Acid [1]) was 1.2 °C, the ΔTm (Nucleic Acid [2]) was 20.3 °C and the Activity (Nucleic Acid [9]) was “Active”. The Kb (Nucleic Acid [3]) was 2 ×10⁶ /M, the Activity (Nucleic Acid [4]) was “inactive” and the ΔTm (Nucleic Acid [5]) was 16.2 °C. For the same compound, the ΔTm (Nucleic Acid [6]) was 8 °C, the Kb (Nucleic Acid [7]) was 0.06 ×10⁶ /M and the Activity (Nucleic Acid [11]) was “inactive”. The Activity (Nucleic Acid [10]) was “Active”.
With `CC1(C)C(/C=C/C(Br)=C/C=C2/N(CCC[N+](C)(C)C)c3ccccc3C2(C)C)=[N+](CCC[N+](C)(C)C)c2ccccc21` the ΔTm (Nucleic Acid [1]) was 0.1 °C, the ΔTm (Nucleic Acid [2]) was 15.6 °C and the Activity (Nucleic Acid [8]) was “Active”. The Kb (Nucleic Acid [3]) was 0.07 ×10⁶ /M, the Activity (Nucleic Acid [4]) was “inactive” and the ΔTm (Nucleic Acid [5]) was 11.6 °C. The ΔTm (Nucleic Acid [6]) was 4.6 °C, the Kb (Nucleic Acid [7]) was 0.74 ×10⁶ /M and the Activity (Nucleic Acid [11]) was “inactive”. For the same compound, the Activity (Nucleic Acid [12]) was “Active” and the Activity (Nucleic Acid [13]) was “Active”.
`CC1(C)C(/C=C/C(Cl)=C/C=C2/N(CCC[N+](C)(C)C)c3ccc(Cl)cc3C2(C)C)=[N+](CCC[N+](C)(C)C)c2ccc(Cl)cc21` was tested, and the ΔTm (Nucleic Acid [1]) was 2.3 °C, the ΔTm (Nucleic Acid [2]) was 19 °C and the Kb (Nucleic Acid [3]) was 0.23 ×10⁶ /M. The Activity (Nucleic Acid [4]) was “inactive”, the ΔTm (Nucleic Acid [5]) was 15 °C and the ΔTm (Nucleic Acid [6]) was 7 °C. For the same compound, the Kb (Nucleic Acid [7]) was 0.08 ×10⁶ /M.
For `CC1(C)C(/C=C/C=C/C=C2/N(CCC[N+](C)(C)C)c3ccc(Cl)cc3C2(C)C)=[N+](CCC[N+](C)(C)C)c2ccc(Cl)cc21`, the ΔTm (Nucleic Acid [1]) was 0.5 °C, the ΔTm (Nucleic Acid [2]) was 13.2 °C and the Kb (Nucleic Acid [3]) was “inactive”. The Activity (Nucleic Acid [4]) was “inactive”, the ΔTm (Nucleic Acid [5]) was 8.9 °C and the ΔTm (Nucleic Acid [6]) was 3.1 °C. The Kb (Nucleic Acid [7]) was “inactive”.
`CC1(C)C(/C=C/C(Cl)=C/C=C2/N(CCC[N+](C)(C)C)c3ccc(Br)cc3C2(C)C)=[N+](CCC[N+](C)(C)C)c2ccc(Br)cc21` gave a ΔTm (Nucleic Acid [1]) of 2.5 °C, a ΔTm (Nucleic Acid [2]) of 21 °C and a Kb (Nucleic Acid [3]) of 0.2 ×10⁶ /M. For the same compound, the Activity (Nucleic Acid [4]) was “inactive”, the ΔTm (Nucleic Acid [5]) was 16 °C and the ΔTm (Nucleic Acid [6]) was 9 °C. It also gave a Kb (Nucleic Acid [7]) of 0.05 ×10⁶ /M.
`CC1(C)C(/C=C/C=C/C=C2/N(CCC[N+](C)(C)C)c3ccc(Br)cc3C2(C)C)=[N+](CCC[N+](C)(C)C)c2ccc(Br)cc21` was tested, and the ΔTm (Nucleic Acid [1]) was 1.1 °C, the Activity (Nucleic Acid [9]) was “Active” and the Kb (Nucleic Acid [3]) was 3.6 ×10⁶ /M. For the same compound, the Activity (Nucleic Acid [4]) was “inactive”, the ΔTm (Nucleic Acid [5]) was 15.6 °C and the ΔTm (Nucleic Acid [6]) was 2.5 °C. The Kb (Nucleic Acid [7]) was 0.59 ×10⁶ /M, the Activity (Nucleic Acid [11]) was “inactive” and the Activity (Nucleic Acid [10]) was “Active”.
